Results published in ChEMBL document CHEMBL1806459, “Discovery of N-(1-ethylpropyl)-[3-methoxy-5-(2-methoxy-4-trifluoromethoxyphenyl)-6-methyl-pyrazin-2-yl]amine 59 (NGD 98-2): an orally active corticotropin releasing factor-1 (CRF-1) receptor antagonist” (J Med Chem, 2011).
pKi: −log10 of the molar value.

What was measured:
[1] = target: T1, Corticotropin-releasing factor receptor 1 (Homo sapiens, UniProt P34998); assay: Displacement of [125I]-sauvagine from human CRF-1 receptor expressed in human IMR-32 cells after 2 hrs by scintillation counting; format: cell-based
T1 sequence (P34998 whole entry): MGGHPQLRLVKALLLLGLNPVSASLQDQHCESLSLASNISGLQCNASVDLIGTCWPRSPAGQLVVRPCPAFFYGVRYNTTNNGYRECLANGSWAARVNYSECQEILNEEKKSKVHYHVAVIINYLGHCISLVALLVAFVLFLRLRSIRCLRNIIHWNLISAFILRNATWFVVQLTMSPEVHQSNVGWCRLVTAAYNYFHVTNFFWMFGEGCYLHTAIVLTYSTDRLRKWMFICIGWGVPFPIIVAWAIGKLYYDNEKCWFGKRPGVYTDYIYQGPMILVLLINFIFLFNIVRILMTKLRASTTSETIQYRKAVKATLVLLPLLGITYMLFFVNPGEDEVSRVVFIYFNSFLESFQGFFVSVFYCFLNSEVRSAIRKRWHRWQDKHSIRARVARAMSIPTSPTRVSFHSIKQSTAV
Procedure, shortened: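 Competition binding against 125I-sauvagine on membrane preparations from IMR-32 human neuroblastoma cells, which express CRF-1 endogenously. Modified from a published method.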

[2] = Half life in human microsomes; format: ADME, Microsome
Procedure, shortened: (§1)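 Stability in human or rat liver microsomes; half-life (T1/2, min) of compound turnover reported.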

[3] = Half life in rat microsomes; format: ADME, Microsome; procedure, shortened: as §1

pKi [1] | half-life [2] [min] | half-life [3] [min] | SMILES
8.96 | 120 |  | CCc1nc(-c2ccc(OC)cc2Cl)c(OC)nc1NC(CC)CC
6.78 | 73 | 21 | CCc1nc(NC(CC)CC)c(F)nc1-c1ccc(Cl)cc1Cl
7.57 | 29 | 3.2 | CCC(CC)Nc1nc(C)c(-c2ccc(Cl)cc2Cl)nc1C
8.36 | 73 | 23 | CCc1nc(NC(CC)CC)c(OC)nc1-c1ccc(C(F)(F)F)cc1OC
6.26 | 28 |  | CCc1nc(NC(CC)CC)cnc1-c1ccc(Cl)cc1Cl
7.34 | 10 | 2.5 | CCc1nc(-c2ccc(Cl)cc2Cl)c(CC)nc1OC(CC)CC
8.12 | 7 | < 1 | CCc1nc(-c2cnc(C)cc2N(C)C)c(CC)nc1NC(CC)CC
7.59 | 8 | < 1 | CCc1nc(N(CC2CC2)CC2CC2)c(CC)nc1-c1ccc(Cl)cc1Cl
8.08 | 16 | 2.5 | CCC(CC)Nc1nc(OC)c(-c2ccc(Cl)cc2Cl)nc1OC
7.94 | 9 | 2.5 | CCc1nc(-c2ccc(OC)nc2OC)c(CC)nc1NC(CC)CC
8.07 | 18 | 4.2 | CCc1nc(-c2ccc(Cl)cc2Cl)c(C)nc1NC(CC)CC
5.81 | 5 | < 1 | CCCN(CCN(C)C)c1nc(CC)c(-c2ccc(Cl)cc2Cl)nc1CC
8.34 | 120 | 48 | CCC(CC)Nc1nc(C)c(-c2ccc(OC(F)F)cc2Cl)nc1OC
8.14 | 8 | 2.5 | CCc1nc(-c2ccc(OC)cc2OC)c(CC)nc1NC(CC)CC
8.25 | 11 |  | CCc1nc(-c2ccc(C(F)(F)F)cc2OC)c(CC)nc1NC(CC)CC
6.82 | 120 | 74 | CCOc1nc(-c2ccc(Cl)cc2Cl)c(CC)nc1NC(CC)CC

pKi [1] | half-life [2] [min] | half-life [3] [min] | SMILES
8.21 | 52 | 36 | CCc1nc(-c2ccc(OC(F)(F)F)cc2OC)c(OC)nc1NC(CC)CC
8.37 |  |  | CCC(CC)Nc1nc(C)c(-c2ccc(Cl)cc2Cl)nc1OC
6.65 | 9 | 2.5 | CCc1nc(-c2ccc(Cl)cc2Cl)c(CC)nc1NC(COC)COC
8.23 | 120 | 47 | CCOc1ccc(-c2nc(OC)c(NC(CC)CC)nc2C)c(Cl)c1
8.36 | 12 | 4.3 | CCc1nc(-c2ccc(OC)cc2C(F)(F)F)c(CC)nc1NC(CC)CC
8.14 | 13 | 2.5 | CCc1nc(-c2ccc(OC(F)(F)F)cc2OC)c(CC)nc1NC(CC)CC
8.43 | 11 | 2.5 | CCc1nc(-c2ccc(Cl)cc2Cl)c(CC)nc1NC(C1CC1)C1CC1
7.84 | 56 | 17 | CCC(CC)Nc1nc(OC)c(-c2ccc(Cl)cc2Cl)nc1C
7.63 | 11 | < 1 | CCc1nc(-c2ccc(C)cc2OC)c(CC)nc1NC(CC)CC
8.39 | 16 | 4.1 | CCc1nc(-c2ccc(OC)cc2OC(F)(F)F)c(CC)nc1NC(CC)CC
8.60 | 120 | 17 | CCc1nc(-c2ccc(OC(F)F)cc2Cl)c(OC)nc1NC(CC)CC
8.11 |  |  | CCOc1ccc(-c2nc(CC)c(NC(CC)CC)nc2CC)c(OC)c1
8.66 | 120 | 120 | CCc1nc(NC(CC)CC)c(OC)nc1-c1ccc(OC)cc1C(F)(F)F
8.23 | 35 |  | CCc1nc(NC(CC)CC)c(OC)nc1-c1ccc(Cl)cc1Cl
7.92 |  |  | CCc1nc(NC(CC)CC)c(I)nc1-c1ccc(Cl)cc1Cl
